How the values were obtained:
[1] = molecular target: CRK SH2 domain (Homo sapiens, UniProt P46108); assay: FP saturation binding; settings: result in words
Summary of the method: (§1)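 Multi-SH2 genes were used as tandem proteins that kept the linker residues. Automated high-throughput FP saturation binding was run against 178 synthetic phosphopeptides from RTK, GAB1 and androgen receptor tyrosine sites. Millipolarization readings were fitted to P_obs = Pmax·[Protein]/(K_D+[Protein]) by least squares regression to give K_D.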

[2] = molecular target: CRKL SH2 domain (Homo sapiens, UniProt P46109); assay: FP saturation binding; settings: result in words
Summary of the method: as §1

[3] = tested on: tensin family SH2 domains; assay: FP saturation binding, domain family; design: species or system human; settings: result in words
Summary of the method: as §1

[4] = molecular target: T1, SH2D1B SH2 domain (Homo sapiens, UniProt O14796); assay: FP saturation binding; settings: result in words
T1 sequence (O14796 5-101 limits assumed): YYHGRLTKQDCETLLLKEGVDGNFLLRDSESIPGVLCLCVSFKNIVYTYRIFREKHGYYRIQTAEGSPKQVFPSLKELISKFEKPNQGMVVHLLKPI
Summary of the method: as §1

[5] = molecular target: T2, Shp2/PTPN11 SH2 domain (Homo sapiens, UniProt Q06124); assay: FP saturation binding, construct not stated; settings: result in words
T2 sequence (Q06124 2-593): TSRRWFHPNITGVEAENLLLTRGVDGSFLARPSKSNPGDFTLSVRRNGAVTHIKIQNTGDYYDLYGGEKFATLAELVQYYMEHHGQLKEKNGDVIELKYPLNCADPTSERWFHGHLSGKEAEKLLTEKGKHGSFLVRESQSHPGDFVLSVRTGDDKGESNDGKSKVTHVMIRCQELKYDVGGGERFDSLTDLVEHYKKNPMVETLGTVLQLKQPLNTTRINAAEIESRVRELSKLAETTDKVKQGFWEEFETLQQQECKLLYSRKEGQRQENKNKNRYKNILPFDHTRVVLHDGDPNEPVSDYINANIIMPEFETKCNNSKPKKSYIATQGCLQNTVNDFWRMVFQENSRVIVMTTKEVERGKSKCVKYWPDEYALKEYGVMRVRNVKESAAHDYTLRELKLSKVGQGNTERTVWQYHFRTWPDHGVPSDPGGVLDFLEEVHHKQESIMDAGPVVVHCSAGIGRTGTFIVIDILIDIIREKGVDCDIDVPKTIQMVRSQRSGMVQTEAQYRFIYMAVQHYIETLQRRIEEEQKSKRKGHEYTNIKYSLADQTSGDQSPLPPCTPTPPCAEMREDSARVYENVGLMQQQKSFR
Summary of the method: as §1

[6] = tested on: c-Src family kinase SH2 domains; assay: FP saturation binding, domain family; design: species or system human; settings: result in words
Summary of the method: as §1

[7] = molecular target: T3, PLCG1 SH2 domains (Homo sapiens, UniProt P19174); assay: FP saturation binding, construct not stated; settings: result in words
T3 sequence (P19174 550-756 limits assumed): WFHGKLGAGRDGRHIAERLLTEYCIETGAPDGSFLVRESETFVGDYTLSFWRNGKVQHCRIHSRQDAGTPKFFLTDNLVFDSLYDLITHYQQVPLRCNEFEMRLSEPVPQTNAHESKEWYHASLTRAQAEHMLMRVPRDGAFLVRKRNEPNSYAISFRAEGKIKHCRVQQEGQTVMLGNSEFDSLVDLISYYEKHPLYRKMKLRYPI
Summary of the method: as §1

[8] = tested on: PIK3R-derived SH2 domains; assay: FP saturation binding, domain family; design: species or system human; settings: for recruitment of PIK3R (PI3KR) SH2 domains: FP, result in words
Summary of the method: as §1

[9] = molecular target: T4, SHC1 SH2 domain (Homo sapiens, UniProt P29353); assay: FP saturation binding; settings: result in words
T4 sequence (P29353 488-579 limits assumed): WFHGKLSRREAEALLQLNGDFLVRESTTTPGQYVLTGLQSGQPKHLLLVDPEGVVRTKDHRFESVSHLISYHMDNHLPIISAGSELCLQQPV
Summary of the method: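 Tandem SH2 proteins were kept with their linkers. Synthetic phosphotyrosine peptides were run in automated high-throughput FP saturation binding. Millipolarization was fitted to Pobs = Pmax·[Protein]/(KD+[Protein]) by least squares to give KD per protein/peptide pair.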

[10] = molecular target: T5, RASA1 SH2 domains (Homo sapiens, UniProt P20936); assay: FP saturation binding, construct not stated; settings: result in words
T5 sequence (P20936 181-441 limits assumed): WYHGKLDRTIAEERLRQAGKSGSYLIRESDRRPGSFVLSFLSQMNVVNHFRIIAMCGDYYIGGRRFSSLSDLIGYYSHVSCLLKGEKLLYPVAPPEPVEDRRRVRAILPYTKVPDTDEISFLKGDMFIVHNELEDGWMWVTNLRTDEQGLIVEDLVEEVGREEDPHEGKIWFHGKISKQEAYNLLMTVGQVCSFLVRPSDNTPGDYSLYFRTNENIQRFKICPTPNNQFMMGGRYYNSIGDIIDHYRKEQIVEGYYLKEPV
Summary of the method: as §1

[11] = molecular target: SH2D1A SH2 domain (Homo sapiens, UniProt O60880); assay: FP saturation binding; settings: result in words
Summary of the method: as §1

[12] = tested on: 93 SH2 domains and 2 phosphotyrosine binding (PTB) domains; assay: High throughput FP, whole domain panel; design: species or system human; settings: result in words
Summary of the method: as §1

[13] = molecular target: PIK3R3 (C-terminal domain), PIK3R3.C (Homo sapiens, UniProt Q92569); assay: FP saturation binding; settings: result in words
Summary of the method: as §1

[14] = molecular target: PLCG1 (NC tandem domain), PLCG1.NC (Homo sapiens, UniProt P19174); assay: FP saturation binding; settings: result in words
Summary of the method: as §1

[15] = molecular target: PIK3R1 SH2 domains (Homo sapiens, UniProt P27986); assay: FP saturation binding, construct not stated; settings: result in words
Summary of the method: as §1

[16] = tested on: PIK3R3 SH2 domains; assay: FP saturation binding, construct not stated; design: species or system human; settings: result in words
Summary of the method: as §1

[17] = molecular target: T6, PLCG2 SH2 domains (Homo sapiens, UniProt P16885); assay: FP saturation binding, construct not stated; settings: result in words
T6 sequence (P16885 532-735 limits assumed): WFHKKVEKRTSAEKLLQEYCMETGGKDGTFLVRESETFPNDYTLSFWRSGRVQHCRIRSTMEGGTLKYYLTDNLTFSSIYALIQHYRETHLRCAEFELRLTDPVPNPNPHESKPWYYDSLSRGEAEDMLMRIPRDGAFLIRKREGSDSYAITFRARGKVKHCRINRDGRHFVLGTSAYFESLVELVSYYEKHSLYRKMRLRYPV
Summary of the method: as §1

Chain of CRK SH2 domain (P46108 13-118 limits assumed): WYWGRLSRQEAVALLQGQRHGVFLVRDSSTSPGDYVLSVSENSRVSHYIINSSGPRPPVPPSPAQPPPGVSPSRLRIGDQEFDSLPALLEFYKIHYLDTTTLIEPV
Chain of CRKL SH2 domain (P46109 14-102 limits assumed): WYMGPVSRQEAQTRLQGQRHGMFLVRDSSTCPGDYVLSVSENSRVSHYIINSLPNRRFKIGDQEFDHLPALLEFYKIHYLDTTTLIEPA
Chain of PIK3R1 SH2 domains (P27986 2-724): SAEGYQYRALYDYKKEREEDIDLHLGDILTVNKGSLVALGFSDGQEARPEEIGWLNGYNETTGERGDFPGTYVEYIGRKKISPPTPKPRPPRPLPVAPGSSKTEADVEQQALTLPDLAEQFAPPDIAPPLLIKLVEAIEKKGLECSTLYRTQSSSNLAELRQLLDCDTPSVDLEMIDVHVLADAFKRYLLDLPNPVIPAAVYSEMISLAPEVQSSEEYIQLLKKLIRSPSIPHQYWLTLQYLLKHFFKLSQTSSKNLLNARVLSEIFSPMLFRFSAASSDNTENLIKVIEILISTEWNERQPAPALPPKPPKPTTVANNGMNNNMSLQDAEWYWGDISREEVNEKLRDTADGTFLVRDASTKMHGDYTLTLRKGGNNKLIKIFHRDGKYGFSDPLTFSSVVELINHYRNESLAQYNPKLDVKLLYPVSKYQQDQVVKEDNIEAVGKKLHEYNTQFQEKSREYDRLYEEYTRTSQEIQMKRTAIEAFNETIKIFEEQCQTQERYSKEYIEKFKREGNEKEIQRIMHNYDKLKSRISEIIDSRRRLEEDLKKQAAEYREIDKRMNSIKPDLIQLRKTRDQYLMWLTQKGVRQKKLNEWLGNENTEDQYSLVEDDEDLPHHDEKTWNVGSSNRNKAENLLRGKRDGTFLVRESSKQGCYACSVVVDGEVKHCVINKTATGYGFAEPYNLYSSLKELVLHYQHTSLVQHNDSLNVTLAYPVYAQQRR
Chain of SH2D1A SH2 domain (O60880 6-104 limits assumed): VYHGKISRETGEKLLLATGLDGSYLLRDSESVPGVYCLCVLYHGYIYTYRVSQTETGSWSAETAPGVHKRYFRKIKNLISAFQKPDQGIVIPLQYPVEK

DSSLXNLPRSYSd [GAB1 Tyr(P)-259]
recruitment of CRK SH2 domain [1]: no CRK SH2 domain interactions | recruitment of CRKL SH2 domain [2]: CRKL SH2 domain interactions

DVWSXGIFLWELd [c-Kit Tyr(P)-855]
recruitment of CRK SH2 domain [1]: recruited | recruitment of tensin family SH2 domains [3]: recruited

ERVDXVVVDQQKd [GAB1 Tyr(P)-689]
recruitment of SH2D1B SH2 domain [4]: able to recruit | recruitment of Shp2/PTPN11 SH2 domain [5]: unable to recruit | recruitment of c-Src family kinase SH2 domains [6]: able to recruit | recruitment of PLCG1 SH2 domains [7]: able to recruit | recruitment of PIK3R (PI3KR) SH2 domains [8]: able to recruit | interaction with SHC1 SH2 domain [9]: interactions were identified

VITEXCCYGDLLd [c-Kit Tyr(P)-672]
recruitment of CRK SH2 domain [1]: recruited | recruitment of c-Src family kinase SH2 domains [6]: recruited

IGEHXVHVNATYd [c-Met Tyr(P)-1349]
recruitment of SH2D1B SH2 domain [4]: moderate affinity | recruitment of PLCG1 SH2 domains [7]: moderate affinity

STNEXMDMKPGVd [c-Kit Tyr(P)-721]
midpoint dissociation constants ([8]; FP saturation binding, all PIK3R SH2 domains, in words): sub-micromolar | recruitment of PIK3R (PI3KR) SH2 domains [8]: highest affinity

CVAPXPSLLSSEd [c-Met Tyr(P)-1365]
recruitment of RASA1 SH2 domains [10]: interactions | recruitment of SH2D1B SH2 domain [4]: interactions | recruitment of Shp2/PTPN11 SH2 domain [5]: recruit | recruitment of c-Src family kinase SH2 domains [6]: interactions | recruitment of PLCG1 SH2 domains [7]: interactions | recruitment of SH2D1A SH2 domain [11]: interactions | recruitment of tensin family SH2 domains [3]: interactions

YSGPXGDMRLETd [AR Tyr(P)-534]
recruitment across the SH2 domain panel [12]: interacted with few SH2 domains | recruitment of c-Src family kinase SH2 domains [6]: did not recruit | recruitment of PIK3R3 (C-terminal domain) [13]: did recruit | recruitment of PLCG1 (NC tandem domain) [14]: did recruit

NNYVXIDPTQLPd [c-Kit Tyr(P)-570]
recruitment of c-Src family kinase SH2 domains [6]: recruited

TDSSXCIPTAGMd [GAB1 Tyr(P)-373]
recruitment of CRK SH2 domain [1]: no CRK SH2 domain interactions | recruitment of PLCG1 SH2 domains [7]: confirmed | interaction with SHC1 SH2 domain [9]: interactions were identified

QEANXVPMTPGTd [GAB1 Tyr(P)-472]
recruitment of PIK3R1 [15]: confirmed | recruitment of PIK3R3 [16]: high affinity

PGNTXQIPRTFPd [GAB1 Tyr(P)-317]
recruitment of RASA1 SH2 domains [10]: confirmed

SQDCXDIPRAFPd [GAB1 Tyr(P)-406]
recruitment of CRK SH2 domain [1]: no CRK SH2 domain interactions | recruitment of PLCG1 SH2 domains [7]: confirmed | recruitment of CRKL SH2 domain [2]: CRKL SH2 domain interactions

LPIDXYFPPQKTd [AR Tyr(P)-551]
recruitment of PLCG2 SH2 domains [17]: recruitment sites | recruitment of PLCG1 SH2 domains [7]: recruitment sites

EYCCXGDLLNFLd [c-Kit Tyr(P)-675]
recruitment of CRK SH2 domain [1]: recruited | recruitment of c-Src family kinase SH2 domains [6]: recruited

Source: paper PMC4083110 (Molecular & Cellular Proteomics : MCP, 2014)
